Screening results from PubChem.
CXCR6 block: blocks human CXCR6 beta-arrestin recruitment | O00574 | CHO-K1 PathHunter CXCR6 beta-arrestin, luminescence | inhibition, % at 20 µM | 360,000 compounds, 0.36% hits | AID 602244; in the data active means inhibition above about 34%, passing the limit was not always enough;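 further: antagonist mode with CXCL16 agonist at 10 nM final; 0% = 10 nM CXCL16 with DMSO and 100% = unstimulated wells without agonist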
B2AR ag: human beta-2 adrenergic receptor agonism by FAP; AID 504454; P07550; response, % (test concentration not listed); 340,000 compounds, 0.43% hits; Am2.2-beta2AR cells, FAP receptor internalization, flow cytometry;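 active means response above a set limit, near 3 SD of response in nonfluorescent compounds, cut at about 42% in these data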
Target sequence (P07550 whole entry, looked up): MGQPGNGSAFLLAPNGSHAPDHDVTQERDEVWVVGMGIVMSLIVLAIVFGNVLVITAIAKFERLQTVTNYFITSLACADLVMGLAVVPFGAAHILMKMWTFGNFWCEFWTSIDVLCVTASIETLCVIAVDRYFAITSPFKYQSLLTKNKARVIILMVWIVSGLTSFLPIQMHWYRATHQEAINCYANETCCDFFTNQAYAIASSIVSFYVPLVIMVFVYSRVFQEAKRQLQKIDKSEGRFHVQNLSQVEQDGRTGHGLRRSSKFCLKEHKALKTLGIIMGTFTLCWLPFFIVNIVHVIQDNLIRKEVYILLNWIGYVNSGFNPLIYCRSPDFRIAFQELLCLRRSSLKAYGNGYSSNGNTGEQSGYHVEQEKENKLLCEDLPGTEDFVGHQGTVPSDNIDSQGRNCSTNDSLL
EBI2 antag: blocks human EBI2 receptor beta-arrestin signaling; P32249; EBI2 beta-arrestin recruitment, luminescence, 7a,25-OHC stimulated; inhibition, % at 5 µM; 360,000 compounds, 0.81% hits; AID 651636; in the data active means inhibition above about 38%;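 further: enzyme fragment complementation signal reports receptor beta-arrestin coupling in cells; 0% = agonist plus DMSO wells and 100% = wells without agonist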
CCR6 antag: antagonists of human CCR6 receptor; P51684; CHO-K1 CCR6 PathHunter beta-arrestin, luminescence, CCL20-stimulated; inhibition, % at 20 µM; 340,000 compounds, 0.49% hits; AID 493098;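 active means compounds whose inhibition of the agonist-driven luminescence signal at 20 µM reaches about 50%, limit read from the data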;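 further: cells stimulated with CCL20 at 14 nM final; plate controls were DMSO with CCL20 for no effect and DMSO without agonist for full effect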
APJ agonist: activates the human apelin receptor APJ; P35414; CHO-K1 APJ PathHunter beta-arrestin, luminescence; 0% DMSO wells, 100% apelin; activation, % at 20 µM; 330,000 compounds, 0.11% hits;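 active means activation more than six SD over the plate average, tested at 20 µM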;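 further: 0% = DMSO alone and 100% = apelin-13 at 10 nM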
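Incubation: overnight seeding, 90 min compound at 25 °C, 1 h detection; test system: PathHunter CHO-K1 APJ (AGTRL-1) beta-arrestin reporter cells; amount: 1000 cells/well; doses: one dose, 20 µM compound, 1% DMSO; measured by: beta-gal luminescence; measure: agonist-driven arrestin binding to APJ; benchmarks: negative DMSO alone, positive Apelin-13 at 10 nM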
APJ antagonist: APJ receptor antagonism; P35414; AID 2521; CHO-K1 APJ beta-arrestin complementation, luminescence; 330,000 compounds, 0.32% hits; inhibition, % at 20 µM;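 active means inhibition above about 40% at 20 µM, limit read from the data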;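 further: cells challenged with 10 nM apelin-13 agonist together with compound; plate controls were apelin-13 plus DMSO wells for no effect and DMSO wells lacking apelin-13 for full effect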
EBI2 antag conf: EBI2 (human) antagonism, single concentration confirmation. inhibition, % at 5 µM. EBI2 beta-arrestin luminescence, 7a,25-OHC antagonism. shares compounds with EBI2 antag. 2,400 compounds, 29% hits;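 active means inhibition of at least 50%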
EBI2 agonist: counter-screen for EBI2 antagonists: EBI2 agonist activity | AID 652000 | shares compounds with EBI2 antag | EBI2-expressing cells, agonist mode, luminescence, 60 min; 0% vehicle, 100% 7α,25-dihydroxycholesterol control | activation, % at 5 µM | 2,400 tested, under 10 active;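 active means activation of at least 50%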
bGal cs: counter-screen for EBI2 antagonists: E. coli beta-galactosidase inhibition; inhibition, % at 5 µM; purified beta-galactosidase, luminescent Galacton Star, 15 min; 2,400 compounds, 1% hits; AID 652176; shares compounds with EBI2 antag;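 active means replicate-average signal at least 3 plate SD below neutral wells, shown as high inhibition, flagging enzyme-inhibiting false positives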;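 further: 0% = DMSO wells with enzyme and 100% = wells lacking enzyme; higher means stronger loss of beta-gal luminescence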
Numbers without * were called inactive; · = no result given. This is a sample that favours compounds with a hit; in the whole collection about 1.8% have one here.

SMILES	CXCR6 block	B2AR ag	EBI2 antag	CCR6 antag	APJ agonist	APJ antagonist	EBI2 antag conf	EBI2 agonist	bGal cs
COC(=O)C1=C(c2ccc(OCc3ccccc3)cc2)C[C@@H]2CC[C@H]1N2C(=O)NCc1ccc(OC)cc1	6.1	·	24.3	·	·	·	·	·	·
CCCNC(=O)c1c(N)n(Cc2ccc3c(c2)OCO3)c2nc3ccccc3nc12	-1.4	4.0	45.2*	-11.8	-2.5	20.1	36.2	0.4	2.4
CN1CCN(C(=O)COc2ccc(Oc3ccccc3)cc2)CC1	4.6	-9.6	-4.2	7.0	-1.2	-19.0	·	·	·
Cc1cccc(C)c1-n1nnnc1C(c1cccs1)N1CCC(n2c(=O)[nH]c3ccccc32)CC1 (stereo not given)	13.6	·	12.6	·	·	·	·	·	·
Cc1ccc(OCC(=O)N2CCN(Cc3cccnc3)CC2)cc1	-10.7	-9.4	52.7*	-5.2	-0.9	4.0	13.2	-0.7	-8.0
COc1ccc(OCC(=O)N2CCN(Cc3nc4cc([N+](=O)[O-])ccc4n3C)CC2)cc1	9.8	6.5	73.7*	-14.8	1.3	1.3	38.1	-1.8	-7.7
O=C(COc1ccc(Br)cc1)N1CCN(Cc2c[nH]c3ccccc23)CC1	-2.7	14.5	81.3*	-5.2	1.3	15.1	53.9*	1.1	8.8
Cc1ccc(OCC(=O)N2CCN(C3CCC(c4ccccc4)CC3)CC2)cc1 (stereo not given)	-2.0	3.6	82.1*	2.6	-2.3	10.6	64.3*	1.6	1.8
CCC1CN1P(=S)(N1CC1CC)N1CC1CC (stereo not given)	5.5	0.9	2.8	14.7	·	·	·	·	·
Cc1cccc(OCC(=O)N2CCN(Cc3cccnc3)CC2)c1	-4.5	-0.9	10.7	0.6	-1.0	-16.8	·	·	·
C=C[C@@H]1C2=CCOC(=O)C2=CO[C@H]1O[C@@H]1O[C@H](CO)[C@@H](O)[C@H](O)[C@H]1O	-9.8	-2.9	8.9	7.3	-4.9	-0.8	·	·	·
O=C(COc1ccc(Br)cc1)N1CCN(C2CCCC2)CC1	3.8	6.0	85.2*	0.8	0.6	11.5	81.5*	-1.4	-6.7
CCOC(=O)[C@]12Cc3ccc(C)cc3[C@H]1N(C1CCCCC1)C(=O)c1cc(OC)ccc12	28.5	·	52.1*	·	·	·	9.7	2.8	-10.7
CCC(C)N1CCN(C(=O)COc2ccc3ccccc3c2)CC1 (stereo not given)	1.9	0.1	90.6*	8.2	-0.2	26.0	73.9*	0.7	4.6
CCOC(=O)[C@]12Cc3cc(C)ccc3[C@H]1N(C1CCCCC1)C(=O)c1ccccc12	16.1	·	60.1*	·	·	·	6.6	2.2	-11.5
CC(C)CCNC(=O)c1c(N)n(Cc2ccc3c(c2)OCO3)c2nc3ccccc3nc12	1.3	1.8	47.7*	-30.3	-4.2	1.5	23.3	-0.4	-9.4
COc1ccc(CN2CCN(C(=O)COc3ccc4ccccc4c3)CC2)c(OC)c1	-6.4	0.1	77.8*	13.4	-3.7	4.6	68.8*	1.6	8.0
Cc1cc(=O)oc2cc(OCC(=O)N3CCN(Cc4ccc5c(c4)OCO5)CC3)ccc12	-0.4	3.9	10.2	10.4	-9.2	10.6	·	·	·
O=[N+]([O-])c1cccc(CN2CCN(Cc3ccc(Cl)cc3)CC2)c1	-8.6	3.3	3.1	10.9	-2.9	14.3	·	·	·
CCc1ccc(OCC(=O)N2CCN(Cc3ccc4c(c3)OCO4)CC2)cc1	-8.8	-2.9	82.0*	-5.4	-5.2	4.0	52.9*	0.4	5.6
COC(=O)C1=C(c2ccc(OCc3ccccc3)cc2)C[C@@H]2CC[C@H]1N2C(=O)NCc1cccc(OC)c1	15.1	-1.9	57.3*	16.3	-1.6	-7.6	54.1*	-0.9	6.1
CCOC(=O)c1cncn1C(C)c1ccccc1 (stereo not given)	-6.0	-2.7	47.9*	5.8	0.6	-8.4	36.5	-0.5	6.6
